Test results: ChEMBL document CHEMBL4311938, “Sirtuin inhibition and anti-cancer activities of ethyl 2-benzimidazole-5-carboxylate derivatives” (Medchemcomm, 2019)
Active and inactive are the calls of the source. The calls are words filed in the database; no cut-off is given here.

How the values were obtained:
[1] = molecular target: T1, NAD-dependent protein deacetylase sirtuin-3, mitochondrial (Homo sapiens, UniProt Q9NTG7); experiment: Inhibition of human recombinant SIRT3 using p53 (317 to 320 residues) conjugated to AMC as substrate incubated for 45 mins in presence of NAD+ by fluorescence assay
T1 sequence (Q9NTG7 whole entry): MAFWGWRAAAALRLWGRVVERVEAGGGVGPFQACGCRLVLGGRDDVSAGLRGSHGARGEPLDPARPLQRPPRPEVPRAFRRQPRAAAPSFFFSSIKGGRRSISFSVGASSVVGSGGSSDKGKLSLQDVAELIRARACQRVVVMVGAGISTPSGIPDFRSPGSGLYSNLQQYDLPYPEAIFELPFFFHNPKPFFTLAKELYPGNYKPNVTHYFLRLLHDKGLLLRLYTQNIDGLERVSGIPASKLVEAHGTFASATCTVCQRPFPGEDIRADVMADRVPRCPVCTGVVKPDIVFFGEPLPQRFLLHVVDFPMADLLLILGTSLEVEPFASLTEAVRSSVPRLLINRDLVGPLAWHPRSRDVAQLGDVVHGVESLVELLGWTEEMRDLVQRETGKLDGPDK

[2] = molecular target: T2, NAD-dependent protein deacetylase sirtuin-2 (Homo sapiens, UniProt Q8IXJ6); experiment: Inhibition of human recombinant SIRT2 using p53 (317 to 320 residues) conjugated to AMC as substrate incubated for 45 mins in presence of NAD+ by fluorescence assay
T2 sequence (Q8IXJ6 whole entry): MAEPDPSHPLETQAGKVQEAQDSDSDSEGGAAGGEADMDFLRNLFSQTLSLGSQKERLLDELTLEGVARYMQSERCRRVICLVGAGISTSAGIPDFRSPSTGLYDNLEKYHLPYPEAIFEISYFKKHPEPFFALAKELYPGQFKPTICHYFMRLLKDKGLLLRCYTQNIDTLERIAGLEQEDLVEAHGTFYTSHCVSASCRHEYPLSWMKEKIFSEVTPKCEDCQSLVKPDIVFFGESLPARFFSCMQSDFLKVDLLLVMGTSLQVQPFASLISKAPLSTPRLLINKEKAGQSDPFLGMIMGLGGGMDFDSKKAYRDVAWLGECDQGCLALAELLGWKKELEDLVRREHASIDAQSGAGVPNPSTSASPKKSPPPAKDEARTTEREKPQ

[3] = molecular target: T3, NAD-dependent protein deacetylase sirtuin-1 (Homo sapiens, UniProt Q96EB6); experiment: Inhibition of human recombinant SIRT1 using p53 (379 to 382 residues) conjugated to AMC as substrate incubated for 45 mins in presence of NAD+ by fluorescence assay
T3 sequence (Q96EB6 whole entry): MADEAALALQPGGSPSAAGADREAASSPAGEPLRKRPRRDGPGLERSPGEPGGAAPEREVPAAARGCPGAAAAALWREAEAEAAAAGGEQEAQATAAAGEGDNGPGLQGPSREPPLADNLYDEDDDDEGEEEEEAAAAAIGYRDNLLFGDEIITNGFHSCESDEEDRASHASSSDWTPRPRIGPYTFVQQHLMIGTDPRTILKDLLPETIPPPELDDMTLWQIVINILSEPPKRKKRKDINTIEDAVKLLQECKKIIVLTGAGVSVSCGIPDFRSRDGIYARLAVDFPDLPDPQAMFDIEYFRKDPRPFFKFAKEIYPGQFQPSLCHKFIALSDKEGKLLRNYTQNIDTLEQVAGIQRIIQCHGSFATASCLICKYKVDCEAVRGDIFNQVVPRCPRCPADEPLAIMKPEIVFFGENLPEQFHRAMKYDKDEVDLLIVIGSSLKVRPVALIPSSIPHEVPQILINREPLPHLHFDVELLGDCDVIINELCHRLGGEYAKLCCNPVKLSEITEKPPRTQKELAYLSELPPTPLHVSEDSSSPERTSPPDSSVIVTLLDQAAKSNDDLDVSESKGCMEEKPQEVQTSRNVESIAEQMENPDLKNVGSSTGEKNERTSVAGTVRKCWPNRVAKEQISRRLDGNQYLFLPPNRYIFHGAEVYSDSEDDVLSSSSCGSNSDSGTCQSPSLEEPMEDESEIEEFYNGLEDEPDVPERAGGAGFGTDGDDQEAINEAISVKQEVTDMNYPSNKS

[4] = test system: H103; experiment: Cell cycle arrest in human H103 cells assessed as accumulation at S phase after 24 hrs by RNase/7-AAD staining based flow cytometry analysis (reference value: 18 %); format: functional
Procedure, shortened: (§1)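 H103 oral squamous carcinoma cells (ECACC) were seeded at 5 × 10^5 per well, left to adhere overnight and then treated for 24 h. Cells were trypsinized, washed in PBS and fixed in ice-cold 70% ethanol for 30 min at 4 °C. They were stained with RNase plus 7-AAD in staining buffer, and DNA content was read by imaging flow cytometry at 488 nm. G1 = 2N, G2/M = 4N.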

[5] = test system: H103; experiment: Induction of apoptosis in human H103 cells assessed as late apoptotic cells after 24 hrs by AnnexinV-FLTC/propidium iodide staining based flow cytometry (reference value: 1.32 %); format: functional
[6] = molecular target: T4, NAD-dependent protein deacetylase sirtuin-1 (Homo sapiens) (UniProt Q96EB6); experiment: Inhibition of SIRT1 in human H103 cells assessed as increase in acetylated p53 level at 5.83 uM after 72 hrs by Western blot analysis; format: cell-based
T4 sequence (whole entry): T3 sequence (Q96EB6 whole entry)
Procedure, shortened: (§2)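 H103 cells were seeded at 5 × 10^5 per well and treated either for 24 h or for 72 h. Lysates were run on SDS-PAGE and blotted to PVDF. Blocking in 5% skimmed milk with primary antibody was done overnight at 4 °C. HRP secondaries were anti-mouse 1:5000 and anti-rabbit 1:1000, 1 h at room temperature, with ECL detection. Acetylated protein was normalized to actin, then to total protein, then to untreated cells. Two independent experiments were run.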

[7] = test system: H103; experiment: Induction of apoptosis in human H103 cells assessed as necrotic cells after 24 hrs by AnnexinV-FLTC/propidium iodide staining based flow cytometry (reference value: 7.49 %); format: functional
[8] = molecular target: T5, NAD-dependent protein deacetylase sirtuin-3, mitochondrial (Homo sapiens) (UniProt Q9NTG7); experiment: Inhibition of SIRT3 in human H103 cells assessed as growth inhibition after 72 hrs by MTT assay; format: cell-based
T5 sequence (whole entry): T1 sequence (Q9NTG7 whole entry)
Procedure, shortened: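 H103 cells (ECACC) were seeded at 5 × 10^3 per well and treated for 72 h with final DMSO below 1%. Viability was read by MTT: 4 h at 37 °C in 5% CO2, formazan dissolved in DMSO, absorbance at 570 nm. Proliferation was expressed as the ratio of treated to control absorbance. Experiments were run in triplicate. GI50 was determined.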

[9] = molecular target: T6, NAD-dependent protein deacetylase sirtuin-2 (Homo sapiens) (UniProt Q8IXJ6); experiment: Inhibition of SIRT2 in human H103 cells assessed as increase in acetylated alpha tubulin level at 5.83 uM after 72 hrs by Western blot analysis; format: cell-based; procedure, shortened: as §2
T6 sequence (whole entry): T2 sequence (Q8IXJ6 whole entry)

[10] = test system: H103; experiment: Induction of apoptosis in human H103 cells assessed as viable cells after 24 hrs by AnnexinV-FLTC/propidium iodide staining based flow cytometry (reference value: 29.4 %); format: functional
[11] = test system: H103; experiment: Cell cycle arrest in human H103 cells assessed as accumulation at G1 phase after 24 hrs by RNase/7-AAD staining based flow cytometry analysis (reference value: 38.8 %); format: functional; procedure, shortened: as §1
[12] = test system: H103; experiment: Induction of apoptosis in human H103 cells assessed as early apoptotic cells after 24 hrs by AnnexinV-FLTC/propidium iodide staining based flow cytometry (reference value: 0.01 %); format: functional
[13] = molecular target: T4, NAD-dependent protein deacetylase sirtuin-1 (Homo sapiens); experiment: Inhibition of SIRT1 in human H103 cells assessed as increase in acetylated p53 level at 32 uM after 24 hrs by Western blot analysis; format: cell-based; procedure, shortened: as §2
[14] = test system: H103; experiment: Cell cycle arrest in human H103 cells assessed as accumulation at G2/M phase after 24 hrs by RNase/7-AAD staining based flow cytometry analysis (reference value: 36.5 %); format: functional; procedure, shortened: as §1

Row | SMILES | IC50 [1] | IC50 [2] | IC50 [3] | Activity [4] | Activity [5] | inhibition [6] | Activity [7] | GI50 [8] | inhibition [9] | Activity [10] | Activity [11] | Activity [12] | inhibition [13] | Activity [14]
1 | CCOC(=O)c1ccc2[nH]c(-c3ccc(OC(F)(F)F)cc3)nc2c1 | > 50 µM | > 50 µM | > 50 µM | – | – | – | – | – | – | – | – | – | – | –
2 | CCOC(=O)c1ccc2[nH]c(-c3ccc(Br)cc3)nc2c1 | > 50 µM | 45.8 µM | > 50 µM | – | – | – | – | – | – | – | – | – | – | –
3 | CCOC(=O)c1ccc2[nH]c(-c3ccc(Cl)cc3)nc2c1 | – | 30.5 µM | 33.6 µM | – | – | – | – | – | – | – | – | – | – | –
4 | CCOC(=O)c1ccc2[nH]c(-c3ccc(C(F)(F)F)cc3)nc2c1 | > 50 µM | > 50 µM | > 50 µM | – | – | – | – | – | – | – | – | – | – | –
5 | CCOC(=O)c1ccc2[nH]c(-c3ccc4c(c3)OCO4)nc2c1 | 9.8 µM | 5.6 µM | 7.7 µM | 20.3% | 7.82% | inactive | 11.3% | 5.83 µM | Active | 90.6% | 8.1% | 0.04% | inactive | 43.2%
